Assay type in all cases: functional, Homo sapiens
For test [1], the system named is HUVEC. Briefly: Effect on CKS1B gene expression in serum-starved HUVEC after 24 hrs by microarray analysis relative to control. Put shortly:
(§1)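 Serum-starved confluent HUVEC treated with 2 μM compound or DMSO in 2.5% FBS for 6 h or 24 h; RNA hybridized to Illumina Human-HT12 arrays. Data background-corrected, vst-transformed and rsn-normalized. Differential probes called by moderated paired t-test (limma) at p < 0.05 and log2 fold change >|0.5| vs DMSO.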

For test [2], the system named is HUVEC. Briefly: Effect on CKS2 gene expression in serum-starved HUVEC after 24 hrs by microarray analysis relative to control. Put shortly:
(§2)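 Confluent, serum-starved HUVEC (pooled from 3–5 donors, passage ≤4) treated with 2 μM compound or vehicle with 2.5% FBS for 6 h or 24 h. Total RNA hybridized to Illumina Human-HT12 arrays. Data were background-corrected, vst-transformed and rsn-normalized. Hits called by moderated paired t-test versus DMSO-treated cells, p < 0.05 and log2 fold change >|0.5|.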

Test [3] concerns HUVEC. Briefly: Effect on ELMOD1 gene expression in serum-starved HUVEC after 24 hrs by microarray analysis relative to control. Put shortly: as §2
Test [4] has as its system HUVEC. Put plainly: Effect on RHOB gene expression in serum-starved HUVEC after 6 hrs by microarray analysis relative to control.
The subject of test [5] is HUVEC. Put plainly: Effect on SIVA1 gene expression in serum-starved HUVEC after 6 hrs by microarray analysis relative to control.
Test [6] has as its system HUVEC. Briefly: Effect on SLC30A7 gene expression in serum-starved HUVEC after 6 hrs by microarray analysis relative to control.
For test [7], the system named is HUVEC. Put plainly: Effect on AFAP1L1 gene expression in serum-starved HUVEC after 6 hrs by microarray analysis relative to control. The gist of the method:
(§3)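 Confluent serum-starved HUVEC (primary, pooled from 3–5 donors, passage ≤4) treated with 2 μM compound or DMSO vehicle in 2.5% FBS for 6 h or 24 h. Total RNA hybridized to Illumina Human-HT12 arrays, background-corrected, vst-transformed and rsn-normalized. Differential expression versus DMSO by moderated paired t-test (p < 0.05, |log2 fold change| > 0.5).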

For test [8], the system named is HUVEC. Briefly: Effect on ANKRD1 gene expression in serum-starved HUVEC after 6 hrs by microarray analysis relative to control. The gist of the method: as §3
Test [9] concerns HUVEC. Put plainly: Effect on ANTXR1 gene expression in serum-starved HUVEC after 6 hrs by microarray analysis relative to control. Put shortly: as §1
Test [10] deals with HUVEC. Put plainly: Effect on CD68 gene expression in serum-starved HUVEC after 6 hrs by microarray analysis relative to control. The gist of the method: as §1
The test system of test [11] is HUVEC. Briefly: Effect on CDC25C gene expression in serum-starved HUVEC after 6 hrs by microarray analysis relative to control. Put shortly: as §3
Test [12] relates to HUVEC. Put plainly: Effect on CTHRC1 gene expression in serum-starved HUVEC after 6 hrs by microarray analysis relative to control. Put shortly: as §2
Test [13] concerns HUVEC. Briefly: Effect on CTSH gene expression in serum-starved HUVEC after 6 hrs by microarray analysis relative to control. Put shortly: as §2
For test [14], the system named is HUVEC. Briefly: Effect on CYP4X1 gene expression in serum-starved HUVEC after 6 hrs by microarray analysis relative to control. The gist of the method:
as §2

In test [15] the test system is HUVEC. Briefly: Effect on FTH1P8 gene expression in serum-starved HUVEC after 6 hrs by microarray analysis relative to control. Put shortly: as §2
Test [16] concerns HUVEC. Briefly: Effect on HAVCR2 gene expression in serum-starved HUVEC after 6 hrs by microarray analysis relative to control. Put shortly: as §3
In test [17] the test system is HUVEC. Put plainly: Effect on KCNAB1 gene expression in serum-starved HUVEC after 6 hrs by microarray analysis relative to control. The gist of the method: as §2
In test [18] the test system is HUVEC. Briefly: Effect on KRT7 gene expression in serum-starved HUVEC after 6 hrs by microarray analysis relative to control.
In test [19] the test system is HUVEC. Put plainly: Effect on MSMO1 gene expression in serum-starved HUVEC after 6 hrs by microarray analysis relative to control. The gist of the method: (§4)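 Serum-starved confluent HUVEC (pooled from 3–5 donors, passage ≤4) were treated with 2 μM compound or vehicle in 2.5% FBS for 6 h or 24 h, and total RNA was isolated. Hybridization was on Illumina Human-HT12. Data were processed with bgAdjust, vst and rsn normalization. Changes versus DMSO were called by moderated paired t-test at p < 0.05 and |log2 fold change| > 0.5.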

Test [20] relates to HUVEC. Put plainly: Effect on PLA2G4C gene expression in serum-starved HUVEC after 6 hrs by microarray analysis relative to control. Put shortly: as §4
Test [21] concerns HUVEC. Put plainly: Effect on PLK4 gene expression in serum-starved HUVEC after 6 hrs by microarray analysis relative to control. Put shortly:
as §4

Test [22] deals with HUVEC. Put plainly: Effect on RACGAP1 gene expression in serum-starved HUVEC after 6 hrs by microarray analysis relative to control.
Test [23] relates to HUVEC. Put plainly: Effect on UBE2J1 gene expression in serum-starved HUVEC after 6 hrs by microarray analysis relative to control.
For test [24], the system named is HUVEC. Put plainly: Effect on UHRF1 gene expression in serum-starved HUVEC after 6 hrs by microarray analysis relative to control.
Test [25] has as its system HUVEC. Put plainly: Effect on BHLHE40 gene expression in serum-starved HUVEC after 24 hrs by microarray analysis relative to control. The gist of the method:
as §1

Test [26] concerns HUVEC. Briefly: Effect on CCNA2 gene expression in serum-starved HUVEC after 24 hrs by microarray analysis relative to control. Put shortly:
as §3

For test [27], the system named is HUVEC. Put plainly: Effect on CTSH gene expression in serum-starved HUVEC after 24 hrs by microarray analysis relative to control. Put shortly:
as §2

Test [28] relates to HUVEC. Put plainly: Effect on EIF3CL gene expression in serum-starved HUVEC after 24 hrs by microarray analysis relative to control. The gist of the method:
as §3

In test [29] the test system is HUVEC. Put plainly: Effect on EMCN gene expression in serum-starved HUVEC after 24 hrs by microarray analysis relative to control. Put shortly:
as §3

In test [30] the test system is HUVEC. Put plainly: Effect on ESM1 gene expression in serum-starved HUVEC after 24 hrs by microarray analysis relative to control. Put shortly: as §3
Test [31] deals with HUVEC. Briefly: Effect on FAM212A gene expression in serum-starved HUVEC after 24 hrs by microarray analysis relative to control. Put shortly:
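Serum-starved confluent HUVEC (primary, pooled from 3–5 donors, passage ≤4) treated with 2 μM test compound or DMSO vehicle (working dilutions ≤0.1% v/v) in presence of 2.5% FBS for 6 h or 24 h; total RNA hybridized to Illumina Human-HT12 arrays; background correction, vst, rsn normalization; moderated paired t-test versus DMSO, thresholds p < 0.05 and log2 fold change >|0.5|.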

Test [32] concerns HUVEC. Briefly: Effect on FEN1 gene expression in serum-starved HUVEC after 24 hrs by microarray analysis relative to control. The gist of the method:
as §3

Test [33] relates to HUVEC. Put plainly: Effect on HAVCR2 gene expression in serum-starved HUVEC after 24 hrs by microarray analysis relative to control. Put shortly: as §3
For test [34], the system named is HUVEC. Put plainly: Effect on RNA5S9 gene expression in serum-starved HUVEC after 24 hrs by microarray analysis relative to control.
Test [35] relates to HUVEC. Briefly: Effect on TM4SF18 gene expression in serum-starved HUVEC after 24 hrs by microarray analysis relative to control.
The test system of test [36] is HUVEC. Briefly: Effect on KIF22 gene expression in serum-starved HUVEC after 24 hrs by microarray analysis relative to control. Put shortly:
as §2

Test [37] deals with HUVEC. Put plainly: Effect on RNA18S5 gene expression in serum-starved HUVEC after 24 hrs by microarray analysis relative to control.
Test [38] has as its system HUVEC. Briefly: Effect on TAOK1 gene expression in serum-starved HUVEC after 24 hrs by microarray analysis relative to control.

Regarding `COc1ccc(Cn2nc(-c3ccccc3)c3cc(Cl)nc(N4CCNCC4)c32)cc1`, the log2FC is -0.5699 in test [1]; -0.5724 in test [2]; -0.514 in test [3]; -0.225 in test [4]; -0.2087 in [5]; 0.512 in test [6].
As for `COc1ccc(Cn2nc(-c3ccccc3)c3cc(Nc4ccc(N5CCN(C)CC5)cc4)nc(N4CCN(C)CC4)c32)cc1`, the “fold change (FC)” value in [7] is recorded as 0.0116; in test [8], -0.5735; in test [9], 0.1452; in test [10], 0.5187; in [11], -0.0013; in test [13], 0.4595. Moreover, the “fold change (FC)” value in [14] came out at 0.4504; in [15] it was 0.2063; in [16] it was 0.9139; in test [17] it was 0.0717; in test [18], 0.2295; in [19], 0.7741. Moreover, the “fold change (FC)” value is given as 0.3857 in test [20]; 0.1554 in [21]; 0.012 in [24]; -0.7529 in test [26]; -0.1982 in test [28]; 0.5299 in test [29]. In addition, the “fold change (FC)” value in [30] is reported as 0.8252; in [31], 0.5468; in test [32] it was -0.6; in test [33] it was -0.7422. The log2FC in [12] was -0.0221; in test [22] it was -0.171; in test [23], 0.4634; in [25] it was 0.6018; in [27], -0.6409; in test [34], 0.0013. For the same compound, the log2FC in test [35] is given as 0.5978.
As to `COc1ccc(Cn2nc(-c3ccccc3)c3cc(Nc4ccc(N5CCN(C)CC5)cc4)nc(N4CCNCC4)c32)cc1`, the log2FC in test [36] is reported as -0.5297; in test [37], 0.5309; in [38] it was 0.6142.

Source of the values: ChEMBL document CHEMBL3856209, “Novel pyrazolopyridine derivatives as potential angiogenesis inhibitors: Synthesis, biological evaluation and transcriptome-based mechanistic analysis” (Eur J Med Chem, 2016).
